According to paper PMC4805660 (Theranostics, 2016):
Structures can show the parent of a compound that is named as a salt.

Tests used:
Assay type in all cases: in vivo, NMRI nu/nu mice
MPC-mCherry tumors [1] = test: Renal; conditions: for DAred, reduction of renal dopamine excretion [14-28 days pci] / NEred, reduction of renal norepinephrine excretion [14-28 days pci] / NMNred, reduction of renal normetanephrine excretion [14-28 days pci]: doxorubicin 6.9 µmol/kg, AN-238 0.2 µmol/kg, [^177Lu]Lu-DOTATATE 80 MBq/animal, urine LC-MS/MS, compared to control, mean ± SEM
[2] = Body weight monitoring in treated mice; conditions: doxorubicin 6.9 µmol/kg, AN-238 0.2 µmol/kg, [^177Lu]Lu-DOTATATE 80 MBq/animal
Method in brief: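 Mice carrying growing MPC-mCherry tumours (5 ± 3 mm diameter) were grouped by similar mean tumour volume and randomly assigned to control or therapy; treatment began 15 days pci. Test compounds in Infesol 15 given via tail vein at 0.3 mL/30 g body weight. Three independent experiments followed an identical protocol, with data pooled.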

MPC-mCherry tumors [3] = test: ^177Lu activity in MPC-mCherry tumors after treatment, monitored by PLI; conditions: not decay-corrected, 80 MBq/animal
Method in brief: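 Radioligand was made by heating [177Lu]LuCl3 (pH 5.2, NH4OAc) with 14 nmol peptide at 90 °C for 20 min, giving >97% HPLC radiochemical purity. 80 MBq (1.2 nmol)/mouse was given by tail vein in Infesol 15 from 15 days pci. Tumour ROIs were thresholded on mCherry/reference fluorescence (signal/background 2). PLI signal was expressed as effective and decay-corrected 177Lu activity.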

| half-life of effective ^177Lu activity in tumors (MPC-mCherry tumors [3]) | Compound | DAred, reduction of renal dopamine excretion [14-28 days pci] (MPC-mCherry tumors [1]) | NEred, reduction of renal norepinephrine excretion [14-28 days pci] (MPC-mCherry tumors [1]) | NMNred, reduction of renal normetanephrine excretion [14-28 days pci] (MPC-mCherry tumors [1]) | body weight change after treatment [2] | fold more effective in reducing overall renal monoamine excretion compared to doxorubicin and AN-238 (MPC-mCherry tumors [1]; 14-28 days pci) |
| --- | --- | --- | --- | --- | --- | --- |
|  | COc1cccc2c1C(=O)c1c(O)c3c(c(O)c1C2=O)C[C@@](O)(C(=O)CO)C[C@@H]3O[C@H]1C[C@H](N)[C@H](O)[C@H](C)O1 [doxorubicin, doxorubicin hydrochloride] | 31.5 ± 11.3% | 74.8 ± 7.5 % | 77.3 ± 5.1 % | tended to decrease immediately |  |
| 48 h | [^177Lu]Lu-DOTA-(Tyr^3)octreotate [[^177Lu]Lu-DOTATATE] | 97.2 ± 0.9 % | 99.6 ± 1.9 % | 100 ± 0.7 % |  | 2 fold |
